According to ChEMBL document CHEMBL1144033, “Novel trans-3,4-dimethyl-4-(3-hydroxyphenyl)piperidines as mu opioid receptor antagonists with improved opioid receptor selectivity profiles” (Bioorg Med Chem Lett, 2008):
pKi: −log10 of the molar value. The source made the active and inactive calls. The rule behind the calls is not given here.

Columns and labels:
[1] = target: T1, Kappa-type opioid receptor (Homo sapiens, UniProt P41145); experiment: Displacement of [3H]diprenorphine from human cloned kappa opioid receptor
T1 sequence (P41145 whole entry): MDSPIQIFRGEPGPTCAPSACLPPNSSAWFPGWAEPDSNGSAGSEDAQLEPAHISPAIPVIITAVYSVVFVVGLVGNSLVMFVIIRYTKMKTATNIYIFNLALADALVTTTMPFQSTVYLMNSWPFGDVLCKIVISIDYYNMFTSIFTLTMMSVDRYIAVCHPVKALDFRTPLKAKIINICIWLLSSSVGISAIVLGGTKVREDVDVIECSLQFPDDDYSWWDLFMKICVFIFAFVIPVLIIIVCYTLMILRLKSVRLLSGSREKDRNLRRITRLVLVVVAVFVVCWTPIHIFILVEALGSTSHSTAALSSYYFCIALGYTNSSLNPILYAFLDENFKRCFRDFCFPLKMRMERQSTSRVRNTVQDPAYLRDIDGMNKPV

[2] = target: T2, Delta-type opioid receptor (Homo sapiens, UniProt P41143); experiment: Displacement of [3H]diprenorphine from human cloned delta opioid receptor
T2 sequence (P41143 whole entry): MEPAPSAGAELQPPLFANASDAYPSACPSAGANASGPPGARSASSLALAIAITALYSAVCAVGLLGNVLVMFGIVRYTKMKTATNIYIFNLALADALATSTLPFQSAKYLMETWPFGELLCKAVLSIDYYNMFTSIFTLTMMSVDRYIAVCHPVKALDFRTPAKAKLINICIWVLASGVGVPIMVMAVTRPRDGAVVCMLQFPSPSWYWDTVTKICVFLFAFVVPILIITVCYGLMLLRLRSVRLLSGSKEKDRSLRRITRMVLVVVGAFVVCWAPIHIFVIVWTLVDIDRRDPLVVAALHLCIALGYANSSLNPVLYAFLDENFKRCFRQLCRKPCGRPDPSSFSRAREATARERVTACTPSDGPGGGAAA

Mus musculus [3] = experiment: Antagonist activity on morphine-induced gastrointestinal antitransit effect in Swiss Webster mouse at 0.1 mg/kg, sc after 1 hr; assay type: functional; parameters: scale not given: the % may be the effect or the level left; details: route subcutaneous
In short: (§1)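 Male Swiss-Webster mice (20-25 g), fasted overnight, got vehicle (10% DMSO:20% cremophor EL:70% saline) or compound s.c. Morphine (3 mg/kg s.c.) followed 25 min later. After a further 10 min, mice received 0.3 mL charcoal meal (charcoal:flour:water 1:2:8, w/w/v). Small intestine removed 25 min later; %GIT = charcoal leading-edge distance/intestine length ×100.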

Mus musculus [4] = experiment: Antagonist activity on morphine-induced gastrointestinal antitransit effect in Swiss Webster mouse at 0.3 mg/kg, po after 1 hr; assay type: functional, organism-based; parameters: dose 0.3 mg/kg
Mus musculus [5] = experiment: Antagonist activity on morphine-induced gastrointestinal antitransit effect in Swiss Webster mouse at 1 mg/kg, sc after 1 hr; assay type: functional; parameters: scale not given: the % may be the effect or the level left; details: route subcutaneous; in short: as §1
Mus musculus [6] = experiment: Antagonist activity on morphine-induced physical dependence in Swiss Webster mouse at 10 mg/kg, po; assay type: functional, organism-based; parameters: dose 10 mg/kg
[7] = target: T2, Delta-type opioid receptor; experiment: Displacement of [3H]diprenorphine from human cloned delta opioid receptor at 10 uM
[8] = target: T1, Kappa-type opioid receptor; experiment: Displacement of [3H]diprenorphine from human cloned kappa opioid receptor at 10 uM
[9] = target: Mu-type opioid receptor (Homo sapiens) (UniProt P35372); experiment: Displacement of [3H]diprenorphine from human cloned mu opioid receptor at 10 uM
Sequence of Mu-type opioid receptor (Homo sapiens) (P35372 whole entry): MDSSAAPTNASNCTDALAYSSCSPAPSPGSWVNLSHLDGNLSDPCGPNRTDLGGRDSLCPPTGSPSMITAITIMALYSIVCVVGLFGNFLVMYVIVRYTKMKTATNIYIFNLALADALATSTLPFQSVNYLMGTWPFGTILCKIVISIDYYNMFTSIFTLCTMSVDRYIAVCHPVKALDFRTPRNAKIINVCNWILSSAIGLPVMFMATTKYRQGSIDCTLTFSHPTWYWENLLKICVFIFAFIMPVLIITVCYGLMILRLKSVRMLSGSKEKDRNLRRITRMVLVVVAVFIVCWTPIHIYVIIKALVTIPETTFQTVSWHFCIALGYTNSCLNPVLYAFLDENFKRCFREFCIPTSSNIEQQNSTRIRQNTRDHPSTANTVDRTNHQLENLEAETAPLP

SMILES	pKi [1]	pKi [2]	also measured
C[C@H]1CN(CCC(=O)N(Cc2ccccc2)[C@@H](Cc2ccccc2)C(=O)O)CC[C@@]1(C)c1cccc(O)c1	6.26	7.41	–
C[C@H]1CN(C[C@H](Cc2ccccc2)C(=O)N[C@@H](CCCCN)C(=O)O)CC[C@@]1(C)c1cccc(O)c1	–	–	Activity (Mus musculus [3]): 64%; Activity (Mus musculus [4]): Active; Activity (Mus musculus [5]): 82%; Activity (Mus musculus [6]): inactive
C[C@H]1CN(C[C@H](Cc2ccccc2)C(=O)NCC(=O)O)CC[C@@]1(C)c1cccc(O)c1 [ALVIMOPAN]	7.00	7.92	Activity (Mus musculus [3]): 69%
C[C@H]1CN(CCC(=O)NCC(=O)O)CC[C@@]1(C)c1cccc(O)c1	–	–	inhibition [7]: 5%; inhibition [8]: 4%; inhibition [9]: 20%
C[C@H]1CN(C[C@H](Cc2ccccc2)C(=O)N[C@@H](CC(=O)O)C(=O)O)CC[C@@]1(C)c1cccc(O)c1	–	6.30	inhibition [8]: 27%
C[C@H]1CN(CCC(=O)N[C@@H](CC2CCCCC2)C(=O)O)CC[C@@]1(C)c1cccc(O)c1	–	6.77	inhibition [8]: 44%
C[C@H](NC(=O)[C@@H](Cc1ccccc1)CN1CC[C@@](C)(c2cccc(O)c2)[C@@H](C)C1)C(=O)O	7.17	7.66	–
C[C@H]1CN(CCC(=O)N[C@@H](CCc2ccccc2)C(=O)O)CC[C@@]1(C)c1cccc(O)c1	6.16	6.44	–
C[C@H]1CN(CCC(=O)N(CC2CC2)[C@@H](Cc2ccccc2)C(=O)O)CC[C@@]1(C)c1cccc(O)c1	5.66	7.00	–
C[C@H]1CN(CCC(=O)N(Cc2ccc(-c3ccccc3)cc2)[C@@H](Cc2ccccc2)C(=O)O)CC[C@@]1(C)c1cccc(O)c1	6.64	7.28	–
C[C@H]1CN(C[C@H](Cc2ccccc2)C(=O)N[C@@H](CC2CCCCC2)C(=O)O)CC[C@@]1(C)c1cccc(O)c1	6.14	7.82	–
C[C@H]1CN(CCC(=O)N(CCc2ccccc2)[C@@H](Cc2ccccc2)C(=O)O)CC[C@@]1(C)c1cccc(O)c1	5.92	–	–
CCN(C(=O)CCN1CC[C@@](C)(c2cccc(O)c2)[C@@H](C)C1)[C@@H](Cc1ccccc1)C(=O)O	–	6.29	inhibition [8]: 44%
C[C@H]1CN(CCC(=O)N(C)[C@@H](Cc2ccccc2)C(=O)O)CC[C@@]1(C)c1cccc(O)c1	–	6.21	inhibition [8]: 35%
C[C@H]1CN(C[C@H](Cc2ccccc2)C(=O)N[C@@H](Cc2ccccc2)C(=O)O)CC[C@@]1(C)c1cccc(O)c1	6.60	7.82	–
C[C@H]1CN(C[C@H](Cc2ccccc2)C(=O)N[C@@H](Cc2ccc(-c3ccccc3)cc2)C(=O)O)CC[C@@]1(C)c1cccc(O)c1	6.80	8.08	–
C[C@H]1CN(C[C@H](Cc2ccccc2)C(=O)N[C@@H](CCC(=O)O)C(=O)O)CC[C@@]1(C)c1cccc(O)c1	–	6.44	inhibition [8]: 26%
C[C@H]1CN(C[C@H](Cc2ccccc2)C(=O)N[C@@H](Cc2ccc3ccccc3c2)C(=O)O)CC[C@@]1(C)c1cccc(O)c1	6.62	8.49	–
C[C@H]1CN(CCC(=O)N[C@@H](CCCCN)C(=O)O)CC[C@@]1(C)c1cccc(O)c1	–	–	inhibition [7]: 11%; inhibition [8]: 3%; inhibition [9]: 45%
C[C@@H](NC(=O)[C@@H](Cc1ccccc1)CN1CC[C@@](C)(c2cccc(O)c2)[C@@H](C)C1)C(=O)O	6.04	7.13	–
C[C@H]1CN(CCC(=O)N(Cc2cccc(Cl)c2)[C@@H](Cc2ccccc2)C(=O)O)CC[C@@]1(C)c1cccc(O)c1	6.34	7.62	–
C[C@H]1CN(CCC(=O)N(c2ccccc2)[C@@H](Cc2ccccc2)C(=O)O)CC[C@@]1(C)c1cccc(O)c1	5.85	7.17	–
C[C@H]1CN(C[C@H](Cc2ccccc2)C(=O)N[C@@H](CCc2ccccc2)C(=O)O)CC[C@@]1(C)c1cccc(O)c1	6.29	8.00	–
C[C@H]1CN(C[C@H](Cc2ccccc2)C(=O)N[C@@H](Cc2cccc3ccccc23)C(=O)O)CC[C@@]1(C)c1cccc(O)c1	7.08	7.51	–
C[C@H]1CN(CCC(=O)N[C@@H](Cc2ccccc2)C(=O)O)CC[C@@]1(C)c1cccc(O)c1	–	6.00	inhibition [8]: 39%
C[C@H]1CN(CCC(=O)N[C@@H](Cc2ccc(-c3ccccc3)cc2)C(=O)O)CC[C@@]1(C)c1cccc(O)c1	5.96	6.80	–
CC(C)CN(C(=O)CCN1CC[C@@](C)(c2cccc(O)c2)[C@@H](C)C1)[C@@H](Cc1ccccc1)C(=O)O	5.66	–	–
